Series [1] addresses Mast/stem cell growth factor receptor Kit (Homo sapiens, UniProt P10721, T670I). The experiment in a line: Inhibition of His-tagged c-KIT T670I mutant (544 to 935 residues) (unknown origin) expressed in baculovirus infected sf9 cells pre-incubated for 60 mins followed by ATP addition and measured after 1 hr by Z-LYTE assay.
Series [2] can be described thus: Tmax in mouse at 10 mg/kg, po measured after 5 to 720 mins by LC-tandem mass spectrometry analysis. Type of series: ADME, organism-based. As to conditions: in vivo.
Series [3] can be described thus: Apparent clearance in mouse at 1 mg/kg, iv measured after 2 to 720 mins by LC-tandem mass spectrometry analysis. It counts as ADME, organism-based. The conditions noted are these: in vivo, read-out: CL(app) (converted). In outline:
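Mice dosed 1 mg/kg i.v. or 10 mg/kg p.o.; plasma drug levels by LC-MS/MS, parameters by noncompartmental analysis; values not from triplicate testing.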

Series [4] can be described thus: Oral bioavailability in mouse at 10 mg/kg measured after 5 to 720 mins by LC-tandem mass spectrometry analysis. It counts as ADME, organism-based. As to conditions: in vivo.
Series [5] deals with Serine/threonine-protein kinase Nek1 (Homo sapiens) (UniProt Q96PY6). The experiment in a line: Binding affinity to wild-type human partial length NEK1 (M1 to K278 residues) expressed in bacterial expression system assessed as enzyme remaining activity at 1 uM by Kinomescan assay relative to control. Put shortly: (§1)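 KINOMEscan competition binding panel of 468 kinases and mutants, compound at 1 μM; binding reported as percent of control.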

Series [6] in a line: MRT (0 to infinity) in mouse at 10 mg/kg, po measured after 5 to 720 mins by LC-tandem mass spectrometry analysis. It counts as ADME, organism-based. As to conditions: in vivo.
Series [7] addresses T1, Mast/stem cell growth factor receptor Kit (Homo sapiens, UniProt P10721). Briefly: Inhibition of wild-type His-tagged c-KIT (unknown origin) expressed in baculovirus infected sf9 cells pre-incubated for 60 mins followed by ATP addition and measured after 1 hr by Z-LYTE assay.
Series [8] has as its target Platelet-derived growth factor receptor beta (Homo sapiens, UniProt P09619). The experiment in a line: Inhibition of wild-type human partial length PDGFRB (V582 to Y1009 residues) expressed in bacterial expression system after 1 hr by Z-LYTE assay.
Series [9] deals with T1, Mast/stem cell growth factor receptor Kit. Briefly: Inhibition of TEL fused wild type c-KIT (unknown origin) transfected in mouse BaF3 cells assessed as reduction in phosphorylation at Y823 residue after 2 hrs by Western blot analysis. It counts as cell-based. In general terms: Immunoblotting shows a protein as a band on a membrane.
Series [10] can be described thus: Antiproliferative activity against human GIST48B cells incubated for 72 hrs by CCK8 assay. Type of series: functional. Put shortly:
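Adherent GIST cells seeded at 1.5-5 × 10^4 cells/mL and left overnight at 37 °C, 5% CO2. Medium then replaced with medium holding serial compound dilutions; 72 h incubation. Viability by CCK-8, absorbance at 450 nm, normalized to DMSO control; GI50 from dose-response fit.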
(In general: Tetrazolium assays rely on reduction of a dye to a coloured formazan, in cell work by metabolically active cells.)

Series [11] addresses T1, Mast/stem cell growth factor receptor Kit. Briefly: Inhibition of wild type TEL fused c-KIT (unknown origin) transfected in mouse BAF3 cells assessed as growth inhibition after 72 hrs by CCK8 assay. It counts as cell-based. As to conditions: baf3, 72 h. In outline:
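IL-3 independent BaF3 cells stably expressing tel-c-KIT wt or tel-c-KIT T670I, grown in RPMI 1640 with 10% FBS, 2% L-glutamine, 37 °C, 5% CO2. Suspension cells at 1.5 to 5 × 10^4 cells/mL mixed with serial compound dilutions and incubated 72 h. Viability read by CCK-8 absorbance at 450 nm, normalized to DMSO; GI50 from curve fit. Selectivity is wt GI50 over T670I GI50.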

The target is the same in series [12]. The experiment in a line: Inhibition of wild type c-KIT phosphorylation at Y703 residue in human COLO320DM cells after 2 hrs by Western blot analysis. Type of series: cell-based.
In series [13] the test system is Mast/stem cell growth factor receptor Kit (Homo sapiens), P10721 [A829P]. Briefly: Inhibition of TEL fused c-KIT A829P mutant (unknown origin) transfected in mouse BAF3 cells assessed as growth inhibition after 72 hrs by CCK8 assay. It counts as cell-based. Put shortly: (§2)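 Tel-c-KIT-transformed BaF3 lines (IL-3 independent) kept in RPMI 1640 with 10% FBS, 2% L-glutamine and pen/strep. Cells at 1.5 to 5 × 10^4 cells/mL mixed with graded compound and incubated 72 h at 37 °C, 5% CO2. Viability by CCK-8 absorbance at 450 nm, normalized to DMSO. GI50 from dose–response fit.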

In a further series the test system is Mus musculus. The experiment in a line: Inhibition of c-KIT phosphorylation at Y823 residue in tumor of human GIST5R cells xenografted in nude mouse at 100 mg/kg, po administered as single dose and measured after 2 hrs. It counts as functional, organism-based. In outline:
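Female nu/nu mice bearing subcutaneous GIST-5R xenografts (cells in Matrigel, right flank) given one oral gavage dose of 100 mg/kg in HKI suspension (0.5% methocellulose/0.4% Tween80 in ddH2O). Tumors collected over a 2 h time course; p-c-KIT, p-ERK and p-AKT assessed by Western blot; plasma drug levels monitored in parallel.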
Background: In xenograft studies the graft and the host belong to different species.

Series [14] has as its target Casein kinase I isoform alpha (Homo sapiens, UniProt P48729). Briefly: Binding affinity to wild-type human partial length CSNK1A1 (M1 to L301 residues) expressed in mammalian expression system assessed as enzyme remaining activity at 1 uM by Kinomescan assay relative to control. In outline: as §1
In series [15] the test system is Homo sapiens. Briefly: Antitumor activity against human GIST5R cells xenografted in po dosed nude mouse assessed as reduction in tumor size administered […] via gavage for 28 days post tumor inoculation. Type of series: functional, organism-based. In outline: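 Female nu/nu mice (5 weeks old) given subcutaneous right-flank GIST-5R cells in Matrigel. Dosing began at tumors of 200-400 mm3; randomized, 4 mice per group. Daily oral dosing (QD) at 25, 50 or 100 mg/kg in 0.5% methylcellulose/0.4% Tween80, or vehicle alone, for 28 days. Body weight and tumor volume, (W²×L)/2, measured daily; mean±SEM.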

Series [16] addresses Serine/threonine-protein kinase pim-3 (Homo sapiens, UniProt Q86V86). Briefly: Binding affinity to wild-type human partial length PIM3 (G16 to A317 residues) expressed in bacterial expression system assessed as enzyme remaining activity at 1 uM by Kinomescan assay relative to control. In outline: as §1
A short description of series [17]: Cmax in Sprague-Dawley rat at 1 mg/kg, iv measured after 2 to 720 mins by LC-tandem mass spectrometry analysis. Type of series: ADME, organism-based. Further details: dose 1 mg/kg, route intravenous. As to conditions: in vivo. In outline:
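Male Sprague-Dawley rats (190-210 g), fasted 12 h, randomized into two groups: 1 mg/kg i.v. or 10 mg/kg p.o., both formulated in 10% DMSO/90% of 5% glucose water. Blood sampled at 2-720 min (i.v.) or 5-720 min (p.o.). Plasma protein-precipitated with methanol, caffeine internal standard, LC-MS/MS. Noncompartmental analysis; triplicate, ±SD.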

The species named for series [18] is Homo sapiens. The experiment in a line: Induction of cell cycle arrest in human GIST5R cells harboring 560 to 578 deletion/T670I double mutant after 24 hrs. Type of series: functional, cell-based.
Series [19] concerns Mast/stem cell growth factor receptor Kit (Homo sapiens), P10721 [V559D,T670I]. The experiment in a line: Inhibition of TEL fused c-KIT T670I/V559D double mutant (unknown origin) transfected in mouse BAF3 cells assessed as growth inhibition after 72 hrs by CCK8 assay. It counts as cell-based. In outline:
as §2

Active and inactive are the calls of the source. The rule behind the calls is not given here. Where only a bound is given, the exact number is not on record here.

As a reminder, the IC50 is the concentration needed to halve the response being measured. As a reminder, the Tmax is the time from dosing to the highest level. The term bioavailability denotes dose-corrected exposure relative to a reference, in per cent. Lower therefore signals little systemic uptake. What is called MRT inf is a mean duration of stay, worked out from the concentration-time curve. The term EC50 denotes the concentration at which the effect is half-maximal. As usually defined, the GI50 is the concentration giving 50% growth inhibition. In general, Cmax refers to the maximum level reached in the sampled fluid or tissue.

T1 sequence (P10721 whole entry, the tested form may be a part): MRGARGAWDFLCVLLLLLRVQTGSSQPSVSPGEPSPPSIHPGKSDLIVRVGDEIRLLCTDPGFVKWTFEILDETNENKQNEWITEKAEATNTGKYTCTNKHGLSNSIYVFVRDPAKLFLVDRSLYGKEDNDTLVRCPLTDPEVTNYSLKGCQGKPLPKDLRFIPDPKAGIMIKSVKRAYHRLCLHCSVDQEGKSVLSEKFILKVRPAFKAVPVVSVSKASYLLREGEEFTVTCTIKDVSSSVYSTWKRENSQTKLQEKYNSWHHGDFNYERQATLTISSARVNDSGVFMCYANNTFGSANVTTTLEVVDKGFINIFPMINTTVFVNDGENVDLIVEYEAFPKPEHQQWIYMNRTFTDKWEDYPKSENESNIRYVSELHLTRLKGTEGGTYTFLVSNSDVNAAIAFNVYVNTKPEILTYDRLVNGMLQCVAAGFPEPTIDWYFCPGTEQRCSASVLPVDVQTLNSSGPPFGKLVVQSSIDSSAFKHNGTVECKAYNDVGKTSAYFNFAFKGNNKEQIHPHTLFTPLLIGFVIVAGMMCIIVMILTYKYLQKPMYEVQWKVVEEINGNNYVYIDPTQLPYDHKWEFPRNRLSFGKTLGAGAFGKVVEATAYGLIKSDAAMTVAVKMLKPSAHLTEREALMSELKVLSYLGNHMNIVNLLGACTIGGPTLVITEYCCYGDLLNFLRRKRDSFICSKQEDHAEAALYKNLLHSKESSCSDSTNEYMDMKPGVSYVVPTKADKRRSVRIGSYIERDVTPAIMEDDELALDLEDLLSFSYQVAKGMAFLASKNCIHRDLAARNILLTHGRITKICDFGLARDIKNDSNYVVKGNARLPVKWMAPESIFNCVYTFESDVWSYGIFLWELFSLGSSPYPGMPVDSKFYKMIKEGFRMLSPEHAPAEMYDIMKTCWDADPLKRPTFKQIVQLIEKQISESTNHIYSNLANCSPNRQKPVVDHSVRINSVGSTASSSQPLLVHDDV
Sequence of Mast/stem cell growth factor receptor Kit (Homo sapiens), P10721 [A829P] (P10721 whole entry A829P, the tested form may be a part): as the sequence (P10721 whole entry, the tested form may be a part) above, with A829P counted along it
Sequence of Platelet-derived growth factor receptor beta (P09619 whole entry, the tested form may be a part): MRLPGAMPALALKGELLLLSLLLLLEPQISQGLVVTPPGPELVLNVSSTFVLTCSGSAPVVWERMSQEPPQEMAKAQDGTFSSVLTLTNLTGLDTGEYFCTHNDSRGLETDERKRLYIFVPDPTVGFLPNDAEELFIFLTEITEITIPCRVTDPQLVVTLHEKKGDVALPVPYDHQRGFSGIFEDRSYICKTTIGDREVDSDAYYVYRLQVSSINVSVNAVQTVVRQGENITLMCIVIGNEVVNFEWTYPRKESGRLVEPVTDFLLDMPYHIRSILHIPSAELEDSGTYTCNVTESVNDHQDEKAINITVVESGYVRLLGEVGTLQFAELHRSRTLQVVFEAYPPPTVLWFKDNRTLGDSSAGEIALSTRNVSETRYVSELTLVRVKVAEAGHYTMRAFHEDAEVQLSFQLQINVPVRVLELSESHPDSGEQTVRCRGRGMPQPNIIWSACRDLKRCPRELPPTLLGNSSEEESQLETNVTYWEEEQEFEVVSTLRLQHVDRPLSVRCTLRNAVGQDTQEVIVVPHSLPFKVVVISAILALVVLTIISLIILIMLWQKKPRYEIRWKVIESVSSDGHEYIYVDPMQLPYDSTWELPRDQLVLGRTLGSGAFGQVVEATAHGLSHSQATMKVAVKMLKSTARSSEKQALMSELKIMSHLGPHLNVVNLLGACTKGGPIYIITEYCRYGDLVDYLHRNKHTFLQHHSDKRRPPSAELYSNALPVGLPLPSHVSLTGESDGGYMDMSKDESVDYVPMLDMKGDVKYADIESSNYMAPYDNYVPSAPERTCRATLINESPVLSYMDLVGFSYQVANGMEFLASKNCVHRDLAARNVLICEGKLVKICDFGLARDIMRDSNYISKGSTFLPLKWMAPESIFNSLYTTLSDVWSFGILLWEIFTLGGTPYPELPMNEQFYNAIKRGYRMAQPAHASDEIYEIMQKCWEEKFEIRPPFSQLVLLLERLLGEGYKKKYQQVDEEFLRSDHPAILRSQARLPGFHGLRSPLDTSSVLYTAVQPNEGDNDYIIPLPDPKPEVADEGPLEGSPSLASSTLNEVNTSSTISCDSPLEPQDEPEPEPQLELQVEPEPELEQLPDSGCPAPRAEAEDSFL
Sequence of Mast/stem cell growth factor receptor Kit (Homo sapiens, UniProt P10721, T670I) (P10721 26-976 T670I limits assumed): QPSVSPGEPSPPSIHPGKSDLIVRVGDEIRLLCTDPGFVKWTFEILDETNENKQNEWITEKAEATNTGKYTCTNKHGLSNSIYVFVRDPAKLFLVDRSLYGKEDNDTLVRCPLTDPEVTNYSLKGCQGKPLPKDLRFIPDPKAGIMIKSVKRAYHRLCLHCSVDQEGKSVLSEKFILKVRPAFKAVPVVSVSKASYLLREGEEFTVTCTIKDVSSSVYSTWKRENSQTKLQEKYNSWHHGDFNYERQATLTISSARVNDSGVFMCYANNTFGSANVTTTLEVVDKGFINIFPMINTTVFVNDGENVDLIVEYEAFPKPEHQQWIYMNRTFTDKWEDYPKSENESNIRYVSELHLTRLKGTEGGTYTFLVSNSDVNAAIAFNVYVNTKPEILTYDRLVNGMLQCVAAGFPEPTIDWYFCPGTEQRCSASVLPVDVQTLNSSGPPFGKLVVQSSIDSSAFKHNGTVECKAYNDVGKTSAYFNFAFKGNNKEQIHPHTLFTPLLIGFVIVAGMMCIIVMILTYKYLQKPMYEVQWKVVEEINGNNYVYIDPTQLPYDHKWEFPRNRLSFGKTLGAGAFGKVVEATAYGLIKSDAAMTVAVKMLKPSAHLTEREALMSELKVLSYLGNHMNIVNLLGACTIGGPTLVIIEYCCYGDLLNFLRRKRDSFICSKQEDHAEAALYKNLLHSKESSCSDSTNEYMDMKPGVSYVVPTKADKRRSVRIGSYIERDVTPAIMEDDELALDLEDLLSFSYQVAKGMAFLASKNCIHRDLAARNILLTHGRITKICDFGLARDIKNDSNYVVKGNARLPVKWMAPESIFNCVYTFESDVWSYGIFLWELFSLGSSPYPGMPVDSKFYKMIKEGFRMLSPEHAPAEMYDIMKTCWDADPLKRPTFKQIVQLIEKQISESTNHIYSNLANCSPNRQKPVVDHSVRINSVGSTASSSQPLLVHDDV
Sequence of Mast/stem cell growth factor receptor Kit (Homo sapiens), P10721 [V559D,T670I] (P10721 whole entry V559D/T670I, the tested form may be a part): as the sequence (P10721 whole entry, the tested form may be a part) above, with V559D, T670I counted along it

Regarding `O=C(CC(=O)Nc1ccc2c(/C=C/c3ccccn3)n[nH]c2c1)Nc1cccc(F)c1`, the figures for the IC50 in series [1], in series [7] and in [8] were 45 nM, 536 nM and 2080 nM, respectively. The Tmax in [2] came out at 30 min. In [3], the clearance is 18.3 mL/min/kg. The same compound came in with a bioavailability in series [4] of 16.4%. The Activity is 0% in [5], 0.2% in series [14], 0% in series [16] and “Dose-dependent effect” in the series listed under Homo sapiens [18]. Further, the MRT inf in [6] came to 2.2 h. In addition, the EC50 was over 1000 nM in series [9] and 1810 nM in series [12]. The GI50 in series [10] was over 10 µM; in [11] it was 1150 nM; in [13], 6 µM; in series [19], 122 nM. For the same compound, in the series on Mus musculus, the inhibition result is “inactive”. In the series with Homo sapiens [15], the inhibition result was “Dose-dependent effect”. In addition, the Cmax in series [17] turned out to be 378 ng/mL.

Source of the values: ChEMBL document CHEMBL4304743, “Discovery of ( E)- N1-(3-Fluorophenyl)- N3-(3-(2-(pyridin-2-yl)vinyl)-1 H-indazol-6-yl)malonamide (CHMFL-KIT-033) as a Novel c-KIT T670I Mutant Selective Kinase Inhibitor for Gastrointestinal Stromal Tumors (GISTs)” (J Med Chem, 2019).
